Results taken from ChEMBL document CHEMBL1240344, “Phage-encoded combinatorial chemical libraries based on bicyclic peptides” (Nat Chem Biol, 2009).
Activity calls are given as the source filed them. The calls are words filed in the database; no cut-off is given here. Starred links: 1 amine or outer side, 2 acyl side, 3 side chain; linkers in the order of their positions; H or OH if unused. Positions of bridges follow the written chain, without caps; N, C: chain ends. Residues, ends and D or L forms follow the SMILES beside them. TBMB = c1c(C[*:1])cc(C[*:3])cc1C[*:2]

Key:
[1] = target: Urokinase-type plasminogen activator (Homo sapiens, UniProt P00749); experiment: Binding affinity to urokinase-type plasminogen activator
[2] = target: Angiotensin-converting enzyme 2 (Homo sapiens, UniProt Q9BYF1); experiment: Binding affinity to angiotensin converting enzyme 2
[3] = Chemical stability assessed as compound cleavage in presence of Aeromonas proteolytica by mass spectrometric analysis; format: physicochemical
Outline: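 The kallikrein-cleaved peptide was incubated with leucyl aminopeptidase from Aeromonas proteolytica. The products were analysed by mass spectrometry to locate the cleavage site.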

[4] = Chemical stability of compound assessed as drug cleavage in presence of plasma kallikrein after 24 hrs at 37 degC by mass spectrometric analysis; format: physicochemical; conditions: read-out: Activity
Outline: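 The peptide was incubated with human plasma kallikrein. Cleavage was detected by mass spectrometry as an 18 Da mass gain, and the cleaved fraction was estimated.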

Plasma kallikrein [5] = target: T1, Plasma kallikrein (Homo sapiens, UniProt P03952); experiment: Inhibition of kallikrein-mediated intrinsic coagulation pathway in human plasma assessed as reduction in factor 12a generation at 160 nM by colorimetric assay; format: cell-free
Outline: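 Human plasma was triggered with kaolin to start the intrinsic pathway. Factor XIIa activity was then read with a colorimetric substrate.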

Plasma kallikrein [6] = target: T1, Plasma kallikrein; experiment: Inhibition of human plasma kallikrein using Z-Phe-Arg-AMC substrate after 30 mins by spectrophotometric assay
[7] = target: Coagulation factor XI (Homo sapiens) (UniProt P03951); experiment: Inhibition of human factor 11a at 10 uM using Z-Phe-Arg-AMC substrate after 30 mins by spectrophotometric assay
[8] = target: Prothrombin (Homo sapiens) (UniProt P00734); experiment: Inhibition of human thrombin at 10 uM using Boc-Phe-Ser-Arg-AMC substrate after 30 mins by spectrophotometric assay
[9] = target: Plasma kallikrein (Mus musculus) (UniProt P26262); experiment: Inhibition of mouse plasma kallikrein at 10 uM using Z-Phe-Arg-AMC substrate after 30 mins by spectrophotometric assay; format: cell-free
[10] = Binding affinity to chymotrypsin
[11] = target: T2, Deoxyribonuclease-2-alpha (Homo sapiens, UniProt O00115); experiment: Binding affinity to Dnase 2
T2 sequence (O00115 whole entry): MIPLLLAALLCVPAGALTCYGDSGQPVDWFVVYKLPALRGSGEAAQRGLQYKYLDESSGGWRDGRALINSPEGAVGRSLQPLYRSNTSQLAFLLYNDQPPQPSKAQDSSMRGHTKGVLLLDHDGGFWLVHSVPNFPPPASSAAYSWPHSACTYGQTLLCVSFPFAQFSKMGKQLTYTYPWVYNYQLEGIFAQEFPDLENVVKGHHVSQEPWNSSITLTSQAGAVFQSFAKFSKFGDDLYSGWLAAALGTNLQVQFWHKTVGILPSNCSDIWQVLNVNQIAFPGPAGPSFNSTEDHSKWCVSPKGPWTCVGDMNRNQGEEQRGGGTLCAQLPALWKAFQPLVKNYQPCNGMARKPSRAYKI

[12] = target: T3, Prostate-specific antigen (Homo sapiens, UniProt P07288); experiment: Binding affinity to prostate specific antigen
T3 sequence (P07288 whole entry): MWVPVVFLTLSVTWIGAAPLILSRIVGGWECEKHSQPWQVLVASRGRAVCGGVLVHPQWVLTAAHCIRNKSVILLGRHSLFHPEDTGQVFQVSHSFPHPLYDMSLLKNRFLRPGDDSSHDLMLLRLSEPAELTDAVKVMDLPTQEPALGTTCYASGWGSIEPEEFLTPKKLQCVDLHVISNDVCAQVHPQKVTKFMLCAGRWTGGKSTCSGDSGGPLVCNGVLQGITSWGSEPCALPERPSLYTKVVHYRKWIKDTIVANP

[13] = Binding affinity to beta-lactamase
[14] = target: Coagulation factor VII/tissue factor (Homo sapiens, UniProt P08709); experiment: Binding affinity to tissue factor/factor 7a; format: protein-complex assay
[15] = target: Receptor tyrosine-protein kinase erbB-2 (Homo sapiens, UniProt P04626); experiment: Binding affinity to ErbB-2
Kallikrein-2 = target: T4, Kallikrein-2 (Homo sapiens, UniProt P20151); experiment: Binding affinity to human kallikrein 2
T4 sequence (P20151 whole entry): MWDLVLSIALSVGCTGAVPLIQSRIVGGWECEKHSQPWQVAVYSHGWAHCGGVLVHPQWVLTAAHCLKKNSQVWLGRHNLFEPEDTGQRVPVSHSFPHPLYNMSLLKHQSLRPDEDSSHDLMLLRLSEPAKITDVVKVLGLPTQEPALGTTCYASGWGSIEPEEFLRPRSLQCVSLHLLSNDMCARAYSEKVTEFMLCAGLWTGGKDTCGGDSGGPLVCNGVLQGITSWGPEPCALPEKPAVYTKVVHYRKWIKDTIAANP

[16] = Binding affinity to urease

T1 sequence (P03952 20-390 limits assumed): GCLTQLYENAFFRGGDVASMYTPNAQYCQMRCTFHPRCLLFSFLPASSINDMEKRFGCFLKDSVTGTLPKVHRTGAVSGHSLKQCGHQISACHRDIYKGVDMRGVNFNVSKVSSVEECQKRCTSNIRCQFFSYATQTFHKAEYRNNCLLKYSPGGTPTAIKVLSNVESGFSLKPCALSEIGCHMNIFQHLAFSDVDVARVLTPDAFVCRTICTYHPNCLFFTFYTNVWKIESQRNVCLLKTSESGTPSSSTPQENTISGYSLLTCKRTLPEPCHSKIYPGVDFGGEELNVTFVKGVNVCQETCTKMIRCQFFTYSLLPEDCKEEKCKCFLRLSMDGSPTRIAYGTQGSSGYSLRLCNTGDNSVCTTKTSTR
T1 sequence (P03952 391-638 limits assumed): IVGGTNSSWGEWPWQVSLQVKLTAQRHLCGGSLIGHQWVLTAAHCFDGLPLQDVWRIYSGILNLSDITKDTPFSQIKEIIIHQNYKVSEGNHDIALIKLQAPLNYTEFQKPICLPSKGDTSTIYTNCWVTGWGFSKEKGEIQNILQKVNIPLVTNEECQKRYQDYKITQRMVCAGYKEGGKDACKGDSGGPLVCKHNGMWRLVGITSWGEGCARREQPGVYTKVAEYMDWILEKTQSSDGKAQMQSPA
Sequence of Receptor tyrosine-protein kinase erbB-2 (P04626 whole entry): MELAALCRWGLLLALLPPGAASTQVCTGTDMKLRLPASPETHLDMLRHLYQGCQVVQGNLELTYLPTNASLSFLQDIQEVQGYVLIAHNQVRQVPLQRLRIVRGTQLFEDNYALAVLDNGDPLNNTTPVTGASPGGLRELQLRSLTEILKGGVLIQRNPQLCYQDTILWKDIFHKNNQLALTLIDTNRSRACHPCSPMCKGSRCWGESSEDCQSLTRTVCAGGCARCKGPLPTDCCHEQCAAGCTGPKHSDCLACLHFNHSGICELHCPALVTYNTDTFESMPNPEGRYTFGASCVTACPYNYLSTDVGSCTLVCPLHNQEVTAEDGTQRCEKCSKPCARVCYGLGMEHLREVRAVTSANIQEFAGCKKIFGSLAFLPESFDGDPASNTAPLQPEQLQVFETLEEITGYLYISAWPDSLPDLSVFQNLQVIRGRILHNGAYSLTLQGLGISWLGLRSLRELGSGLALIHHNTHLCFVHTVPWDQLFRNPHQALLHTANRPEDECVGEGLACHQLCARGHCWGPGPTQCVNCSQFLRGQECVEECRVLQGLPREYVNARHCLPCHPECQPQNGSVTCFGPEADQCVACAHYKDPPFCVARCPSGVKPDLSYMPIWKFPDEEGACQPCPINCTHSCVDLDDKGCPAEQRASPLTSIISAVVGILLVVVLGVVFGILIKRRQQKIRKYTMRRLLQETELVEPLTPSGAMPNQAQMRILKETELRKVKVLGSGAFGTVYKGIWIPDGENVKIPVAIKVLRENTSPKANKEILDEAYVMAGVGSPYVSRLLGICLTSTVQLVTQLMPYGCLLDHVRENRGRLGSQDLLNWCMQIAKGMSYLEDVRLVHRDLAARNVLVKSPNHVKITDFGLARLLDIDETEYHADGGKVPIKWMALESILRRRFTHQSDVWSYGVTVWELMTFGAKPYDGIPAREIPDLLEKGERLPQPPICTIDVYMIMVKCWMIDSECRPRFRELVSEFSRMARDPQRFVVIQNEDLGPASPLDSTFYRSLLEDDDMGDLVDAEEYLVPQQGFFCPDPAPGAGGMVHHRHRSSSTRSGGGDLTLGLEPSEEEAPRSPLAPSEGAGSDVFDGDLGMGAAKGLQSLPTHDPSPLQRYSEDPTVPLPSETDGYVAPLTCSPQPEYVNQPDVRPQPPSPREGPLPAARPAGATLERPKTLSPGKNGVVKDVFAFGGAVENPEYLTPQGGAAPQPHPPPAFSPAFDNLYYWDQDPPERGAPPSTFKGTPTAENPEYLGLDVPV
Sequence of Angiotensin-converting enzyme 2 (Q9BYF1 whole entry): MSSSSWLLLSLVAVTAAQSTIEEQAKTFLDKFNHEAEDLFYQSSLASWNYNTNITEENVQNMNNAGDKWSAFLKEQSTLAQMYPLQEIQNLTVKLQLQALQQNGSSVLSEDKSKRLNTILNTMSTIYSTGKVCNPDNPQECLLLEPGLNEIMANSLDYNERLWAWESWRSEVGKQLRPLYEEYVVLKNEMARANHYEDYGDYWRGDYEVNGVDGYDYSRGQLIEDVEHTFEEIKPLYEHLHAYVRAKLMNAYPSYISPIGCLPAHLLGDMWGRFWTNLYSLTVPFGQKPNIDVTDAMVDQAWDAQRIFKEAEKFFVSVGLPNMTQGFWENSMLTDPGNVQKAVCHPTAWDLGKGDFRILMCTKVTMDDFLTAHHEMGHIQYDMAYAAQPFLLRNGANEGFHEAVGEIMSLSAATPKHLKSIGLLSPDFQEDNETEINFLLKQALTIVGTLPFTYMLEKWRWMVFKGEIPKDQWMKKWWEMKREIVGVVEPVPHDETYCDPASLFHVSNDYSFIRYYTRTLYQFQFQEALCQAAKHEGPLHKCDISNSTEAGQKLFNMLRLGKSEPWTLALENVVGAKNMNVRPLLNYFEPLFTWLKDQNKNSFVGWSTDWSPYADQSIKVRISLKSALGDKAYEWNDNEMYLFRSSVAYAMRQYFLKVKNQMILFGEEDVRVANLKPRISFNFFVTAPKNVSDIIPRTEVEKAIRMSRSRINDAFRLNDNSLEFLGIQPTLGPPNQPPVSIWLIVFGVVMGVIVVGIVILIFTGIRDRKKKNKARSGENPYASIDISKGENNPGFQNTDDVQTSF
Sequence of Plasma kallikrein (Mus musculus) (P26262 20-390 limits assumed): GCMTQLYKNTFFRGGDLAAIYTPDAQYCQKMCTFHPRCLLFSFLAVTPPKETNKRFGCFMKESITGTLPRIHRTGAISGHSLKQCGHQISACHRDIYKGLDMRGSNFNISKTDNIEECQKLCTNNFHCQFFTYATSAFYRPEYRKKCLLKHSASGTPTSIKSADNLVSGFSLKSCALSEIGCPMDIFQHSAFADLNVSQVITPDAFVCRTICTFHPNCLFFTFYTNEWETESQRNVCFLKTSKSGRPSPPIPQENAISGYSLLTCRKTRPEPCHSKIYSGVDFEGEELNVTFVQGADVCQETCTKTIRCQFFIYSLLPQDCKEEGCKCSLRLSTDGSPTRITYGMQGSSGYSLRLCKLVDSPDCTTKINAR
Sequence of Plasma kallikrein (Mus musculus) (P26262 391-638 limits assumed): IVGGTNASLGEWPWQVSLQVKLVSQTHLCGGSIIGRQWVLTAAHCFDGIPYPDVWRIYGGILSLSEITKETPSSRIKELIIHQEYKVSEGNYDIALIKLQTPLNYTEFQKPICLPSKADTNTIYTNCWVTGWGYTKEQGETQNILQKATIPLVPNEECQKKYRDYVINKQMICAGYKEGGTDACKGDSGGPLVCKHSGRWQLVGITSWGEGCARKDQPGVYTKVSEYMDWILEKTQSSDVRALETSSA
Sequence of Coagulation factor XI (Homo sapiens) (P03951 19-387 limits assumed): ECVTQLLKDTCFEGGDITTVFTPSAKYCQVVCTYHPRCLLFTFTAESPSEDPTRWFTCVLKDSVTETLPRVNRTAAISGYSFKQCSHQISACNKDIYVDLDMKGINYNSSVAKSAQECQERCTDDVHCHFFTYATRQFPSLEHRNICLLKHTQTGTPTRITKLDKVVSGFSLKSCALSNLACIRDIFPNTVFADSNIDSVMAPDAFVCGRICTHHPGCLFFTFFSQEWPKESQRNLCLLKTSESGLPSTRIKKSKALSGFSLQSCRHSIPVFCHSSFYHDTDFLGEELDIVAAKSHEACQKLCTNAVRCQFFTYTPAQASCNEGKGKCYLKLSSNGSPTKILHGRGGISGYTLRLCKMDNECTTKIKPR
Sequence of Coagulation factor XI (Homo sapiens) (P03951 388-625 limits assumed): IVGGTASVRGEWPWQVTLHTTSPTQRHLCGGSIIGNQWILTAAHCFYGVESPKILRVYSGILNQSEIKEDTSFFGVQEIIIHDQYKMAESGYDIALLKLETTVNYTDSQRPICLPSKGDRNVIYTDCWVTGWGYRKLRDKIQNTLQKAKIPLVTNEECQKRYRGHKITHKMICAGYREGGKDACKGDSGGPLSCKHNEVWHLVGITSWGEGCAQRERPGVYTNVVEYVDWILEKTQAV
Sequence of Coagulation factor VII/tissue factor (P08709 61-212 limits assumed): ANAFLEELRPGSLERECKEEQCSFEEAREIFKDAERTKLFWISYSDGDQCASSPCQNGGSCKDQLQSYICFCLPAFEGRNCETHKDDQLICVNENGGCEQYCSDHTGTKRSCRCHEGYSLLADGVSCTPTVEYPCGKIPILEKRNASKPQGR
Sequence of Coagulation factor VII/tissue factor (P08709 213-466 limits assumed): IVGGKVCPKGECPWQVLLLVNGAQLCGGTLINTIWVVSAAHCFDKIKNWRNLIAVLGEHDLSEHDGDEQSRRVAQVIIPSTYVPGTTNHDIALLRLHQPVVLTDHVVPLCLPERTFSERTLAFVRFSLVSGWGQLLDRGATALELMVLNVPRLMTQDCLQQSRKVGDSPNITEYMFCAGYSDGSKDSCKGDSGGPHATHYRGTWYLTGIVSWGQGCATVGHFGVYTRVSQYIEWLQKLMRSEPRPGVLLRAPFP
Sequence of Coagulation factor VII/tissue factor (P13726 33-295 partner limits assumed): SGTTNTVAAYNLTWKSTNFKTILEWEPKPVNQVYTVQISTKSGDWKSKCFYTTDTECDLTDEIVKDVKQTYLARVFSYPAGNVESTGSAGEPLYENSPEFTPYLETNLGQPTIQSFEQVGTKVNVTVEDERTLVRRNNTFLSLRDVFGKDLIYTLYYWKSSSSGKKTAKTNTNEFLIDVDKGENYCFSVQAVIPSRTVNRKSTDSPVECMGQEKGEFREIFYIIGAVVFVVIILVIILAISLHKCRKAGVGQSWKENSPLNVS

Which Ki [1] does the source give for CSCC[C@H](NC(=O)[C@H](CCCNC(=N)N)NC(=O)[C@H](Cc1cnc[nH]1)NC(=O)[C@H](CC(N)=O)NC(=O)[C@H](CCC(=O)O)NC(=O)[C@H](CC(C)C)NC(=O)CNC(=O)[C@H](CCCNC(=N)N)NC(=O)[C@H](Cc1c[nH]c2ccccc12)NC(=O)[C@H](CO)NC(=O)[C@@H](N)CS)C(=O)N[C@@H](CS)C(=O)O here?
Its Ki is 6.7 µM.

Which Ki [1] does the source give for CC(C)C[C@H](NC(=O)[C@H](Cc1ccc(O)cc1)NC(=O)[C@H](CCCNC(=N)N)NC(=O)[C@H](CO)NC(=O)[C@H](Cc1ccc(O)cc1)NC(=O)[C@H](C)NC(=O)[C@@H]1CCCN1C(=O)[C@@H](N)CS)C(=O)N[C@@H](CC(=O)O)C(=O)N[C@@H](CS)C(=O)O here?
Its Ki is 0.4 µM.

With CC(C)C[C@H](NC(=O)[C@@H]1CCCN1C(=O)[C@H](CO)NC(=O)[C@H](CS)NC(=O)[C@H](Cc1cnc[nH]1)NC(=O)[C@H](CO)NC(=O)[C@H](Cc1ccc(O)cc1)NC(=O)[C@@H](CC(=O)O)NC(=O)CN)C(=O)N[C@@H](CCCNC(=N)N)C(=O)N[C@@H](Cc1ccc(O)cc1)C(=O)N[C@@H](Cc1ccc(O)cc1)C(=O)N1CCC[C@H]1C(=O)N[C@@H](Cc1c[nH]c2ccccc12)C(=O)N[C@@H](Cc1c[nH]c2ccccc12)C(=O)N[C@@H](CCCCN)C(=O)N[C@@H](CS)C(=O)N[C@H](C(=O)N[C@@H](Cc1ccc(O)cc1)C(=O)N1CCC[C@H]1C(=O)N[C@@H](CC(=O)O)C(=O)N1CCC[C@H]1C(=O)O)[C@@H](C)O as the compound, how does the Ki [2] read?
Its Ki is 0.0028 µM.

What does the source list for CC(C)C[C@@H]1NC(=O)[C@H](C)NC(=O)[C@H](CCC(=O)O)NC(=O)[C@H](CC(=O)O)NC(=O)[C@H](C)NC(=O)[C@@H]2CCCN2C(=O)[C@@H]2CSCc3cc(cc(c3)CSC[C@@H](C(=O)NCC(N)=O)NC1=O)CSC[C@H](NC(=O)[C@H](C)N)C(=O)N[C@@H](CO)C(=O)N[C@@H](CC(=O)O)C(=O)N[C@@H](CCCNC(=N)N)C(=O)N[C@@H](Cc1ccccc1)C(=O)N[C@@H](CCCNC(=N)N)C(=O)N[C@@H](CC(N)=O)C(=O)N2 (H-ACSDRFRNCPADEALCG-NH2; linker 2-9-16 via TBMB)?
Stability [3]: Unstable; metabolised at 24 h [4]: 90%; inhibition (Plasma kallikrein [5]): Active

Which results are given for CC[C@H](C)[C@H](NC(=O)[C@H](CCC(=O)O)NC(=O)[C@@H](NC(=O)[C@@H]1CCCN1C(=O)[C@H](CS)NC(=O)[C@H](Cc1ccc(O)cc1)NC(=O)[C@H](CCCNC(=N)N)NC(=O)[C@H](CCCNC(=N)N)NC(=O)[C@H](CCC(=O)O)NC(=O)[C@@H](NC(=O)[C@H](CO)NC(=O)[C@H](CS)NC(=O)[C@H](C)N)[C@@H](C)O)[C@@H](C)CC)C(=O)N[C@@H](Cc1ccccc1)C(=O)N1CCC[C@H]1C(=O)N[C@@H](CS)C(=O)NCC(N)=O (H-ACSTERRYCPIEIFPCG-NH2)?
IC50 (Plasma kallikrein [6]): 7.18 µM; inhibition [7]: inactive; inhibition [8]: inactive; inhibition [9]: inactive

For N=C(N)NCCC[C@H](NC(=O)[C@H](CS)NC(=O)[C@H](CCCNC(=N)N)NC(=O)[C@H](Cc1c[nH]c2ccccc12)NC(=O)[C@H](CO)NC(=O)[C@H](Cc1ccccc1)NC(=O)[C@H](CS)NC(=O)[C@@H](N)CS)C(=O)N[C@@H](CS)C(=O)O (H-CCFSWRCRC-OH), which Ki [10] is on record?
The Ki was 1 µM.

For CC(C)C[C@H](NC(=O)[C@H](Cc1ccccc1)NC(=O)[C@H](Cc1c[nH]c2ccccc12)NC(=O)[C@H](CCC(N)=O)NC(=O)[C@H](CC(C)C)NC(=O)[C@H](CC(C)C)NC(=O)[C@H](CCCN=C(N)N)NC(=O)[C@H](CC(C)C)NC(=O)[C@@H](N)CS)C(=O)N[C@@H](Cc1c[nH]c2ccccc12)C(=O)N[C@@H](C)C(=O)N[C@@H](CS)C(=O)O (H-CLRLLQWFLWAC-OH), which Ki [11] is on record?
The Ki was 0.2 µM.

With CC[C@H](C)[C@H](NC(=O)[C@H](CS)NC(=O)[C@H](Cc1ccc(O)cc1)NC(=O)[C@H](C)NC(=O)[C@@H](NC(=O)[C@@H](N)CS)C(C)C)C(=O)N[C@@H](CCC(=O)O)C(=O)N[C@@H](Cc1cnc[nH]1)C(=O)N[C@@H](Cc1cnc[nH]1)C(=O)N[C@@H](CS)C(=O)N[C@@H](Cc1c[nH]c2ccccc12)C(=O)N[C@H](C(=O)N[C@@H](CS)C(=O)O)[C@@H](C)O (H-CVAYCIEHHCWTC-OH) as the compound, how does the Kd [12] read?
The Kd was 2.9 µM.

Which IC50 [13] does the source give for CC(C)[C@H](NC(=O)[C@@H](N)CS)C(=O)N[C@@H](Cc1cnc[nH]1)C(=O)N[C@@H](CO)C(=O)N1CCC[C@H]1C(=O)N[C@@H](CC(N)=O)C(=O)N[C@@H](CCCNC(=N)N)C(=O)N[C@@H](CCC(=O)O)C(=O)N[C@@H](CS)C(=O)O (H-CVHSPNREC-OH) here?
The IC50 was 9 µM.

Which IC50 [14] does the source give for CC(C)C[C@H](NC(=O)[C@@H](NC(=O)[C@H](CCC(=O)O)NC(=O)[C@H](Cc1c[nH]c2ccccc12)NC(=O)[C@H](CCC(=O)O)NC(=O)[C@@H](N)CCC(=O)O)C(C)C)C(=O)N[C@@H](CS)C(=O)N[C@@H](Cc1c[nH]c2ccccc12)C(=O)N[C@H](C(=O)N[C@@H](Cc1c[nH]c2ccccc12)C(=O)N[C@@H](CCC(=O)O)C(=O)N[C@H](C(=O)N[C@@H](CS)C(=O)N[C@@H](CCC(=O)O)C(=O)N[C@@H](CCCN=C(N)N)C(=O)O)[C@@H](C)O)[C@@H](C)O (H-EEWEVLCWTWETCER-OH) here?
Its IC50 is 0.0015 µM.

For CC(C)C[C@H](NC(=O)[C@H](CO)NC(=O)[C@H](Cc1ccc(O)cc1)NC(=O)[C@H](CS)NC(=O)[C@H](CS)NC(=O)[C@@H](N)CCCCN)C(=O)O (H-KCCYSL-OH), which Ki [15] is on record?
Its Ki is 30 µM.

For H-SRFKVWWAAF-OH, which IC50 (Kallikrein-2) is on record?
The IC50 was 3.4 µM.

For H-YDFYWW-OH, which IC50 [16] is on record?
Its IC50 is 30 µM.
